Measurements as given in paper PMC2195561 (The Journal of Experimental Medicine, 1999).
pIC50: −log10 of the molar value. No end group written: not given here.

Experiments:
TAP [1] = molecular target: T1, TAP (Homo sapiens, UniProt Q03518+Q03519); test: Competition of TAP-mediated translocation of iodinated peptide 417; format: biochemical
T1 sequence (Q03518 1-748): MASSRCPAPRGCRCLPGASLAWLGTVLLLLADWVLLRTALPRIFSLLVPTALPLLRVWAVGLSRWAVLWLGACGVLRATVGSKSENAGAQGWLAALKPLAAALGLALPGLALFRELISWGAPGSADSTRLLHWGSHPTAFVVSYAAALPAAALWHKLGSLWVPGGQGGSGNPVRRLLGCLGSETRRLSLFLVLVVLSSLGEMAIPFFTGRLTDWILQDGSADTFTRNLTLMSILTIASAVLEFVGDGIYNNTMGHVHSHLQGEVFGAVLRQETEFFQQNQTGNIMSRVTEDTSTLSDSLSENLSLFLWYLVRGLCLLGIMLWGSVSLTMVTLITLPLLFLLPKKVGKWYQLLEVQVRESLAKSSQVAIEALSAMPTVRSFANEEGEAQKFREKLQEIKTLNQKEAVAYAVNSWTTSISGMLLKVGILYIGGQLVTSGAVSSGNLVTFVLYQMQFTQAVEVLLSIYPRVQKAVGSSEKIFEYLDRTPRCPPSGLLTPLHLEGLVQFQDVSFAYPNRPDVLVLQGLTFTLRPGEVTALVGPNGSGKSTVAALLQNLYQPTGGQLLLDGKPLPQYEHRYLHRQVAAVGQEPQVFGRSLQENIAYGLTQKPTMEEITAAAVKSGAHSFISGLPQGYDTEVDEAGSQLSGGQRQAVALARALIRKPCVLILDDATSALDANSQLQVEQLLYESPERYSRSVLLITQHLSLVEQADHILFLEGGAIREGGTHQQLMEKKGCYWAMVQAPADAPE
T1 sequence (Q03519 1-686): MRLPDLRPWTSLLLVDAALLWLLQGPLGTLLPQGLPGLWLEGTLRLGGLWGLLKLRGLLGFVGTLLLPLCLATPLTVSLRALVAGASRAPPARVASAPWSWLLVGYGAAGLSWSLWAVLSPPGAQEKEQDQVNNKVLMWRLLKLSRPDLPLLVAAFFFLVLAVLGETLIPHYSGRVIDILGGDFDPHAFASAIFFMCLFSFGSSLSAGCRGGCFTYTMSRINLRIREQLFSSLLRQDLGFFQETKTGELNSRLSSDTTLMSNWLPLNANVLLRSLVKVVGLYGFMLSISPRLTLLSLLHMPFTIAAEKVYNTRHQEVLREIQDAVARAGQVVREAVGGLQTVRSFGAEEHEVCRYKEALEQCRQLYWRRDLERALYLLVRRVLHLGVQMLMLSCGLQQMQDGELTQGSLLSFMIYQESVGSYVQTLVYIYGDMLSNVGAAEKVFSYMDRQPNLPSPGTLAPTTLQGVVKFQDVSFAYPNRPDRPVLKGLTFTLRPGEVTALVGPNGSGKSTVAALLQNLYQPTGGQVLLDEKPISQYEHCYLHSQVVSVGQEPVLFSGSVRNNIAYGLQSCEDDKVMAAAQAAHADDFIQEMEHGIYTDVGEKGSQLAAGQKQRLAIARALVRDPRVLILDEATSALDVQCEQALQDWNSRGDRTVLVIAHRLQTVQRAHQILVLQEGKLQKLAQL
How it was run: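 Iodinated index peptide (125I via chloramine-T) premixed with unlabelled competitor peptide, then added to streptolysin O–permeabilized human LCL721 cells for TAP-mediated transport into the ER. Translocated index peptide is given as a fraction of that recovered without competitor.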

TAP [2] = molecular target: T1, TAP; test: Direct TAP-mediated translocation of radiolabeled peptides, human TAP; format: biochemical; details: streptolysin O–permeabilized LCL721 cells; Con A–Sepharose recovery; Fig. 1 B
How it was run: (§1)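 Test peptides carrying an N-linked glycosylation sequon are radioiodinated (Na-125I, chloramine-T) and added to streptolysin O–permeabilized LCL721 cells. Peptide reaching the ER acquires an N-glycan and is recovered on Con A–Sepharose, given as a fraction of total input. Controls are samples run without ATP and TAP-deficient T2 cells.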

TAP [3] = test: Direct TAP-mediated translocation of radiolabeled peptides, murine TAP; format: biochemical; details: data not shown
Con A = test: Con A–Sepharose recovery in the absence of ATP; format: binding; details: no N-linked glycan, Fig. 1 B
How it was run: as §1

FASGNYSAL [wt-S] was tested, and the pIC50 (TAP [1]) was 4.92.

For “TVNKTERAY [compound 417, reference compound]”, the “translocation by human TAP” value (TAP [2]) was “very efficiently translocated” and the “translocation by murine TAP” value (TAP [3]) was “very efficiently translocated”.

TVNKTES [O-β-GlcNAc]AY [417-G] was tested, and the “recovery by Con A–Sepharose in the absence of ATP” value (Con A) was “not itself a ligand for Con A” and the “translocation by human TAP” value (TAP [2]) was “also translocated by TAP”.

In the case of TVNKTESAY [417-S], the “translocation by human TAP” value (TAP [2]) was “very efficiently translocated” and the “translocation by murine TAP” value (TAP [3]) was “very efficiently translocated”.
